From PubChem
A selection: hits, their analogues and other compounds. The true share with any hit is near 3.5%.
MrgX1 antag – antagonists of human MrgX1 receptor | 1.3% of 310,000 active | B-score at 10 µM | MRGX1-HEK293 calcium flux, Fluo-4, BAM8-22 antagonism; stronger effect = lower value | AID 588676 | Q96LB2;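 active means calcium-response B-score plate-corrected more than 3 library SD below zero, starting fluorescence within 5 deviations, no agonist response on first addition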;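 further: peak minus trough fluorescence over baseline after final BAM8-22 challenge near maximal dose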
Target sequence (Q96LB2 whole entry, looked up): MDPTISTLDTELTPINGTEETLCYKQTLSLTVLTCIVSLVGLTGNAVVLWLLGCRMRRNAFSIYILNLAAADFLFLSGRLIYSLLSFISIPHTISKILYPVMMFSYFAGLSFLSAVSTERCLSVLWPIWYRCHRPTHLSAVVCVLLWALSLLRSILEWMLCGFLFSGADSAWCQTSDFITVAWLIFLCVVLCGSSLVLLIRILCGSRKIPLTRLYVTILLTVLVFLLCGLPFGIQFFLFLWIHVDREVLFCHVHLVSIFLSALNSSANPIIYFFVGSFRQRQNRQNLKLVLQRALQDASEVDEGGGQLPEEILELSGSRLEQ
MrgX1 PAM – human MrgX1 positive allosteric modulation, primary screen | 0.63% of 310,000 active | B-score at 10 µM | AID 588675 | Q96LB2 | MrgX1-HEK293, Fluo-4 calcium flux, FDSS; stronger effect = higher value;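 active means plate-corrected calcium response at least 3 library SD above typical, normal starting fluorescence, not activating the receptor alone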;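 further: compound read alongside a low EC10 to EC30 dose of BAM8-22 agonist; peak minus trough fluorescence over baseline measured at the second addition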
RGS4 inh – inhibitors of human RGS4; P49798; HEK293 M3R/RGS4 inducible, Fluo-4 calcium flux; stronger effect = higher value; triggered by carbachol at its EC20; B-score at 10 µM; 0.45% of 310,000 active; AID 463165;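 active means B-score, a plate-corrected calcium signal, over three deviations above library mean, with baseline fluorescence within five deviations of library mean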;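 further: RGS4 expression induced by doxycycline in cells with stable M3 receptor; B-score is computed from the integrated fluorescence ratio over baseline after carbachol; higher B-score means a larger calcium signal and so more RGS4 inhibition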
Target sequence (P49798 whole entry, looked up): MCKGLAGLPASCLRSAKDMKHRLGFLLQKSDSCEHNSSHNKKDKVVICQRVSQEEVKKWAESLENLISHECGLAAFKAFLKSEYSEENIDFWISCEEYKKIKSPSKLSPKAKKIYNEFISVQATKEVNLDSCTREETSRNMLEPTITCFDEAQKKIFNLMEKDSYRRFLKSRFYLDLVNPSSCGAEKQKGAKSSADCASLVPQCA
RGS4 pot – RGS4 potentiation or activation; HEK293 M3R/inducible RGS4, carbachol calcium flux Fluo4; stronger effect = lower value; B-score at 10 µM; 0.92% of 310,000 active; AID 463111;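 active means B-score of the integrated calcium signal more than 4 SD below the library mean, with starting fluorescence not abnormally high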;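 further: negative B-score means reduced calcium response which marks RGS4 activation or potentiation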
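test system = HEK293 cells with stable M3R and inducible RGS4 | schedule = recording 10 s baseline at 1 Hz, 100 s post-agonist | technique = Fluo4-AM (2 µM) calcium-flux fluorescence, kinetic read | measure = Agonist-evoked peak-minus-minimum fluorescence over baseline, integrated ratio, B score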
MrgX1 agonist – agonists of human MrgX1 receptor | 0.44% of 310,000 active | B-score at 10 µM | MrgX1-HEK293 cells, Fluo-4 calcium fluorescence, agonist mode; stronger effect = higher value | Q96LB2 | AID 588627;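 active means calcium response B-score plate-corrected fluorescence ratio at least 3 library SD, with starting fluorescence B-score inside 5 SD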
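Material: MrgX1-expressing HEK293 cells; input: 15,000 cells per well; doses: test compound given as first of three sequential additions; schedule: overnight plating before 1 h dye loading; technique: Fluo-4 NW calcium-flux fluorescence, kinetic read; evaluation: baseline-normalised fluorescence change ratio, B-scored; control set: plate-wise positive and negative controls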
MrgX1 antag conf – reconfirmed antagonist of human MrgX1 receptor signaling. shares compounds with MrgX1 antag. MrgX1-HEK293, BAM8-22 calcium flux, Fluo-4; stronger effect = lower value. remaining BAM8-22 calcium response % of control (stronger effect = lower value), % at 10 µM. 19% of 2,300 active;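 active means remaining agonist calcium response no higher than 100% minus 3 SD of agonist-only control wells, with starting fluorescence near control levels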;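 further: agonist BAM8-22 given at a near maximal EC90 to ECmax level; peak minus minimum fluorescence divided by baseline after agonist addition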
HEK293 Ca flux – MrgX1 antagonist counter-screen hit in parental HEK293 cells | shares compounds with MrgX1 antag | fluorescence ratio F(max-min)/F0 at 10 µM | AID 624111 | 2% of 4,000 active | Fluo-4 calcium fluorescence, FDSS;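 active means duplicate-averaged calcium fluorescence ratio at least three times the standard deviation of buffer wells, a nonspecific response in parental cells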
HEK293 Ca counter – activity in parental HEK293 cells without MrgX1 | fluorescence ratio F(max-min)/F0 at 10 µM | shares compounds with MrgX1 antag | 0.4% of 4,000 active | AID 624114 | parental HEK293 calcium flux, Fluo-4 fluorescence ratio; stronger effect = higher value;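 active means calcium fluorescence ratio, averaged over duplicates, at least 3 SD of the buffer-well ratio, meaning a nonspecific response in receptor-free cells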;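 further: untransfected parental HEK293 lacking MrgX1 used as counterscreen for MrgX1 allosteric activators; fluorescence change taken during the second addition on a kinetic imager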
HEK293 Ca cntr2 – activity in parental HEK293 cells lacking MrgX1 receptor; shares compounds with MrgX1 antag; Fluo-4 calcium fluorescence (FDSS); stronger effect = higher value; fluorescence ratio F(max-min)/F0 at 10 µM; 8.7% of 4,000 active; AID 624115;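 active means calcium fluorescence ratio at least three times the spread of buffer wells, meaning a non-specific response in parental cells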
Numbers without * were called inactive; i = inactive; / = not tested or not shown.

SMILES	MrgX1 antag	MrgX1 PAM	RGS4 inh	RGS4 pot	MrgX1 agonist	MrgX1 antag conf	HEK293 Ca flux	HEK293 Ca counter	HEK293 Ca cntr2
O=C(NC1CC1)c1cc2c(s1)-c1ccccc1OC2	-5.2*	i	i	i	i	i	i	i	i
CSc1nc2c(c(-c3ccccc3)c1C#N)CCC2	-6.5*	i	i	i	i	i	i	i	i
CCOC(OCC)c1cn(Cc2ccc(C(=O)c3ccccc3)cc2)nn1	i	i	i	i	i	/	/	/	/
Cc1n[nH]c(C)c1S(=O)(=O)N(CC(=O)Nc1ccc2c(c1)OCCO2)c1ccc(C(C)C)cc1	i	i	i	i	i	/	/	/	/
C=CCOc1ccccc1CNCCc1ccc(S(N)(=O)=O)cc1	i	i	i	i	i	/	/	/	/
C=C(C)COc1ccc(-c2[nH]ncc2-c2ccc(OC)cc2)c(O)c1	i	i	i	i	i	/	/	/	/
CC(C)(C)c1ccc(OCC(=O)Nc2ccc(C(=O)Nc3ccccc3C(=O)O)cc2)cc1	i	i	i	i	i	/	/	/	/
O=C(COC(=O)/C=C/c1ccc([N+](=O)[O-])cc1)NCc1ccccc1	i	i	i	i	i	/	/	/	/
c1ccc(Nc2nc(NCC3CCCO3)c3ccccc3n2)cc1 (stereo not drawn)	-5.1*	i	i	i	i	38%*	i	i	i
CC(=Nc1ccc(C)cc1)c1sc2ccccc2c1O	i	i	i	i	i	/	/	/	/
CN(/N=C/c1ccc(-c2ccc([N+](=O)[O-])cc2)o1)c1ccccc1	-11*	i	i	i	i	i	i	i	i
O=C(NCCCN1CCOCC1)c1ccccc1N1C(=O)[C@@H]2Cc3c([nH]c4ccccc34)C(c3ccc(F)cc3)N2C1=O (stereo partly drawn)	i	i	i	i	i	/	/	/	/
c1ccc(Nc2nc3ccccc3n3nnnc23)cc1	i	i	i	i	i	/	/	/	/
N#Cc1ccc(OS(=O)(=O)c2ccc(-c3ccon3)s2)cc1	-4.7*	i	i	i	i	i	i	i	i
c1ccc(-c2[nH]ncc2CN2CCc3ccccc3C2)cc1	i	i	i	i	i	/	/	/	/
O=C(CN(CC1CCCO1)C(=O)CNS(=O)(=O)c1ccc(F)cc1)NC1CCCCC1 (stereo not drawn)	i	i	i	i	i	/	/	/	/
CCOc1ccc(N(CC)C(=O)Cc2c(C(=O)O)n(C)c3ccccc23)cc1	i	i	i	i	i	/	/	/	/
CCOC(=O)/C(C#N)=C\c1ccc2c(c1)OCO2	i	i	i	i	i	/	/	/	/
Cc1nn(-c2nnc(NC3CCCCC3)nn2)c(C)c1Br	-4.5*	i	i	i	i	i	i	i	i
COc1cccc(C(=O)Nc2cccc(C(C)=O)c2)c1	-8*	i	i	i	i	i	i	i	i
COc1ccc2[nH]c(=O)c(CN(c3ccc(C)c(C)c3)S(C)(=O)=O)cc2c1	-4.5*	i	i	i	i	i	i	i	i
Cc1ccc(C(=O)Nc2nccs2)cc1	-5.3*	i	i	i	i	i	i	i	i
Cc1ccc(NC(=O)CSc2ncnc3ccccc23)cc1S(=O)(=O)N1CCCCCC1	-5.3*	i	i	i	i	67%*	i	i	i
COc1ccc(CCNc2cc(=O)[nH]c(N)n2)cc1	-6.8*	i	i	i	i	i	i	i	i
C=CCOc1ccc(/C=N/NC(=O)CC(=O)NC2CCCCC2)cc1	i	i	i	i	i	/	/	/	/
SMILES	MrgX1 antag	MrgX1 PAM	RGS4 inh	RGS4 pot	MrgX1 agonist	MrgX1 antag conf	HEK293 Ca flux	HEK293 Ca counter	HEK293 Ca cntr2
O=C1CCCC2=C1Sc1ccccc1N2	-4.8*	i	i	i	i	i	i	i	i
Cc1cc(F)ccc1NC(=O)c1cc(S(=O)(=O)N2CCc3ccccc32)cn1C	-5.3*	i	i	i	i	i	i	i	i
COc1ccccc1NC(=O)CN1CCN(CC(=O)Nc2ccc(S(N)(=O)=O)cc2)CC1	-7.6*	i	i	i	i	i	i	i	i
COc1ccc(-n2cccc2C=O)cc1	i	i	i	i	i	/	/	/	/
CSc1cccc(-c2nnc(NC(=O)c3cccc(N4C(=O)CCC4=O)c3)o2)c1	-4.5*	i	i	i	i	i	i	i	i
COc1ccccc1N1CCN(C(=O)CN(c2ccc(C)c(C)c2)S(C)(=O)=O)CC1	-4.8*	i	i	i	i	i	i	i	i
CC1(C)Cc2c(C#N)c(N3CCN(C(=O)c4ccccc4)CC3)nc(-c3ccco3)c2CS1	i	i	/	/	i	/	/	/	/
CCn1cc(CN2CCc3c([nH]c4ccccc34)C2c2cccc(OC)c2OC)c(C)n1 (stereo not drawn)	-5.4*	i	i	i	i	i	i	i	i
O=C(CSc1nnc(CNC(=O)c2ccccc2)o1)NCc1ccccc1Cl	-6.6*	i	i	i	i	i	i	i	i
CC(OC(=O)COc1cccc2c1OC(C)(C)C2)C(=O)Nc1ccc(S(N)(=O)=O)cc1 (stereo not drawn)	-5.4*	i	i	i	i	i	i	i	i
COc1ccc(O[C@H]2C=C[C@@H](c3ccccc3)O[C@@H]2COC(=O)CC/C(C)=N/O[C@@H](C)c2cc(-c3c(C)cc(C)cc3C)no2)cc1	/	/	i	i	/	/	/	/	/
CCCCn1c(N)c(N(CCOC)C(=O)C2CC(=O)N(Cc3ccc(C)cc3)C2)c(=O)[nH]c1=O (stereo not drawn)	i	i	i	i	i	/	/	/	/
COc1ccc(N2C(=O)CCC(C(=O)N3CCOCC3)C2c2ccc(F)cc2)cc1 (stereo not drawn)	-4.8*	i	i	i	i	i	i	i	i
Cc1ccc(C)c(N2C(=O)c3cc(N4CCOCC4)c([N+](=O)[O-])cc3C2=O)c1	i	i	i	i	i	/	/	/	/
Cc1cccc(N(C)S(=O)(=O)c2cccc3nsnc23)c1	-5*	i	i	i	i	i	i	i	i
O=C1OCCC1Sc1nc2ccccc2c(=O)n1Cc1ccccc1 (stereo not drawn)	-6.1*	i	i	i	i	i	i	i	i
CC1=CC2=NC(=O)/C(=C/c3cccn3Cc3ccccc3)C(=N)N2O1	i	i	i	i	i	/	/	/	/
